Source: PubChem
Sampled rows, rich in hits. Any-hit rate of the full collection: about 1.4%.
ATG4B inh: ATG4B protease inhibitors, primary screen, biochemical, fluorescence, uHTS; Cysteine protease ATG4B (Homo sapiens), Q9Y4P1; ATG4B cleavage of LC3-PLA2, NBD-HPC fluorescence, 1 h; inhibition, % at 8.33 µM; hit rate 0.51% among 340,000; AID 504462, 2011; in the data active means inhibition above about 40%
Rin1-Abl PPI inh: inhibitors of Rin1-Abl protein binding, primary screen, biochemical, TR-FRET; hit rate 0.4% among 360,000; inhibition, % at 7.35 µM; Tyrosine-protein kinase ABL1 (Homo sapiens) + Ras and Rab interactor 1 (Homo sapiens), …; in the data active means inhibition above about 5%, passing the limit was not always enough
TbMetRS inhib: T. brucei MetRS inhibitors, primary screen, biochemical, luminescence; methionyl-tRNA synthetase (Trypanosoma brucei brucei); purified T. brucei MetRS, ATP depletion, Kinase-Glo luminescence; inhibition, % at 11.9 µM; hit rate 0.4% among 360,000;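 active means inhibition above a per-plate cutoff of the control wells' mean inhibition plus 3 SD, cut at about 5.5% in these data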;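 further: 0% = DMSO wells median and 100% = median of wells with control inhibitor compound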
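assay system = parasite MetRS enzyme | timing = 15 min preincubation, 2 h reaction, all 25 °C | evaluation = percent inhibition relative to median high and low control wells | medium = HEPES buffer containing pyrophosphatase, BSA, spermine, DTT | compound = single dose, 11.9 µM final nominal, 0.9% final DMSO | detection = Kinase-Glo luminescence, ATP depletion format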
UCH37 DUB inh: inhibitors of human UCH37 deubiquitinase, primary screen, biochemical, Ub-AMC cleavage, fluorescence. purified proteasome/UCH37. hit rate 0.33% among 330,000. inhibition, % (concentration not given with the values). AID 588478, 2011;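 active means mean inhibition over replicate wells above about 20%, limit read from the data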;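 further: 0% = compound-free wells with enzyme and 100% = wells lacking proteasome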
Target sequence (Q9Y5K5 whole entry, looked up): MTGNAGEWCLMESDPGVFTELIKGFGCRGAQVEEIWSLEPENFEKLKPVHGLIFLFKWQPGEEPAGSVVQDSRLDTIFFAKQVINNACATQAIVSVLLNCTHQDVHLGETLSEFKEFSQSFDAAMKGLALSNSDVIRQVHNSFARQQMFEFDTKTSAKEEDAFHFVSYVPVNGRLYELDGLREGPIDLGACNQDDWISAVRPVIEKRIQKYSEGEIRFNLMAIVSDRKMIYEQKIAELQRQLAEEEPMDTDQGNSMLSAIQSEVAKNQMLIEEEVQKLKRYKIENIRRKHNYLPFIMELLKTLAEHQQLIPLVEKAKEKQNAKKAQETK
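System: Proteasome-associated human UCH37 deubiquitinase; Input: 0.15 nM proteasome in added enzyme buffer; Also added: Ub-AMC substrate from 1 µM stock; Incubation: 30 min compound-proteasome preincubation then 25 min substrate reaction, room temperature; Detection: fluorescence, ex 355 nm, em 460 nm; Read-out: % inhibition of Ub-AMC cleavage fluorescence; Benchmarks: no-proteasome and no-compound wells.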
TbMetRS confirm: T. brucei MetRS inhibitors, confirmation, biochemical, luminescence | T. brucei MetRS enzyme, luminescence (ATP depletion) | inhibition, % at 11.9 µM | shares compounds with TbMetRS inhib | AID 624412, 2012 | hit rate 93% among 1,400; in the data active means inhibition above about 7%
Jurkat tox: Jurkat T cell cytotoxicity, cytotoxicity control for T. brucei MetRS inhibitor project, luminescence, high throughput; shares compounds with TbMetRS inhib; Jurkat cells viability, ATP luminescence; inhibition, % at 8.3 µM; hit rate 12% among 1,400; in the data active means inhibition above about 15%;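 further: 0% = vehicle and 100% = reference inhibitor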
Tb MetRS inh FP: T. brucei MetRS inhibitors, orthogonal assay for T. brucei MetRS inhibitor project, biochemical, fluorescence polarization. shares compounds with TbMetRS inhib. purified T. brucei MetRS. inhibition, % at 11.9 µM. hit rate 44% among 1,400. AID 651607, 2012; in the data active means inhibition above about 17%;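 further: 0% = vehicle wells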
Active calls of the source: *; nt = no result shown.

SMILES	ATG4B inh	Rin1-Abl PPI inh	TbMetRS inhib	UCH37 DUB inh	TbMetRS confirm	Jurkat tox	Tb MetRS inh FP
Cn1cnc2ccc([N+](=O)[O-])cc2c1=O	-1	-4	-1	8	nt	nt	nt
CCOC(=O)CCCCCC(=O)Nc1ccc2c(c1)C(=O)N([C@@H](C)CO)C[C@H](C)[C@H](CN(C)S(=O)(=O)c1ccc(OC)cc1)OCCCC[C@H](C)O2	nt	8	-2	nt	nt	nt	nt
S=C(NCc1cccnc1)Nc1cc(Cl)cc(Cl)c1	2	0	24*	3	52*	5	30*
Cc1cccc(C(=O)NCc2nnc(SCc3ccc(F)cc3)n2C)c1	-1	0	0	1	nt	nt	nt
CC1CCCN(CCCOc2ccc(Cl)cc2Br)C1 (stereo not given)	-2	2	11*	5	23*	9	4
COc1ccccc1NC(=O)c1ccc(-n2ccnc2)c([N+](=O)[O-])c1	0	2	8.8*	6	27*	15	22*
O=c1cc(-c2ccc(O)cc2)oc2c([C@@H]3O[C@H](CO)[C@@H](O)[C@H](O)[C@H]3O)c(O)c([C@@H]3O[C@H](CO)[C@@H](O)[C@H](O)[C@H]3O)c(O)c12	-7	1	0	3	nt	nt	nt
O=C(O)[C@H](Cc1ccccc1)N1Cc2ccccc2C1=O	-9	-1	-1	3	nt	nt	nt
CCOC(=O)c1c(-c2ccc(C)cc2)csc1NC(=O)c1cccc(N2C(=O)CCC2=O)c1	-6	-1	-1	-63	nt	nt	nt
COc1cccc(CNc2ccc([N+](=O)[O-])cc2Cl)c1O	-7	1	17*	3	18*	7	13
COc1ccc(N(CC(=O)NC2CCCCC2)C(=O)CCC(=O)Nc2nc(C)cs2)cc1OC	-10	1	0	1	nt	nt	nt
CCN(C(=O)CSc1nc2ccc(Cl)cc2[nH]1)C1CCS(=O)(=O)C1 (stereo not given)	0	1	5.7*	1	23*	-5	6
CCN(CC(=O)Nc1c(F)cccc1F)C(=O)c1ccc(OC)c(S(=O)(=O)NC2CCCC2)c1	nt	-3	0	nt	nt	nt	nt
C/C(CC(=O)Nc1ccc(Cl)c(C(F)(F)F)c1)=N\NC(=O)c1ccccc1O	15	0	16*	nt	93*	28*	91*
O=C(NCCc1ccc(Cl)cc1)Nc1ccc(F)cc1	-6	4	18*	2	30*	-3	12
Cn1cc([C@]2(O)C(=O)N(c3ccccc3)c3ccccc32)c2ccccc21	nt	nt	0	nt	nt	nt	nt
N#CCOc1nc(N2CCCC2)nc(N2CCCC2)n1	-10	2	0	1	nt	nt	nt
O=C(NNS(=O)(=O)c1ccccc1[N+](=O)[O-])c1ccccc1Cl	-2	0	0	-2	nt	nt	nt
Cc1ccc(C(CNC(=O)Nc2ccc(Cl)cc2)N2CCN(C)CC2)cc1 (stereo not given)	6	3	8.1*	2	30*	10	10
Cn1c(=O)c2c(nc(SCC(=O)Nc3ccccc3)n2C)n(C)c1=O	-7	-4	0	1	nt	nt	nt
Cc1cc(C)c(C(=O)COC(=O)c2cccc(S(=O)(=O)NCc3ccccc3)c2)cc1C	28	4	-2	3	nt	nt	nt
CCCCCCCCNc1ncnc2ccccc12	5	3	11*	3	25*	46*	8
COC(=O)c1scc2c(=O)cc(C(F)(F)F)[nH]c12	4	2	0	-161	nt	nt	nt
COc1ccc(-c2cc(C(=O)N3CCc4ccccc4C3)no2)cc1	11	-3	-1	3	nt	nt	nt
